Measurements taken from ChEMBL document CHEMBL1157014, “Synthesis, characterization and biological evaluation of some thiourea derivatives bearing benzothiazole moiety as potential antimicrobial and anticancer agents” (Eur J Med Chem, 2010).
In brackets after ≈: the same amount, converted by molar mass.

Columns and labels:
[1] = test system: Staphylococcus epidermidis; assay: Antibacterial activity against Staphylococcus epidermidis ATCC 12228 after 24 hrs by browth microdilution assay; type: functional; details: ATCC 12228, 24 h
Summary of the method: (§1)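 Broth microdilution per CLSI. Colonies suspended in 0.9% saline and adjusted to McFarland 0.5. Compounds dissolved in DMSO, diluted with distilled water to 100, 50, 25, 12.5, 6.25 and 3.125 µg/ml, with DMSO as negative control. Gentamycin (Gram-negative) and amikacin (Gram-positive) served as reference drugs. Incubation at 37 °C for 24 h. MIC taken as the lowest concentration preventing visible growth.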

[2] = test system: Staphylococcus aureus; assay: Antibacterial activity against Staphylococcus aureus ATCC 29213 after 24 hrs by browth microdilution assay; type: functional; details: ATCC 29213, 24 h; summary of the method: as §1
[3] = test system: Enterococcus faecalis; assay: Antibacterial activity against Enterococcus faecalis ATCC 29212 after 24 hrs by browth microdilution assay; type: functional; details: ATCC 29212, 24 h; summary of the method: as §1
[4] = test system: Staphylococcus aureus (ATCC 25923); assay: Antibacterial activity against Staphylococcus aureus ATCC 25923 after 24 hrs by browth microdilution assay; details: ATCC 25923, 24 h
[5] = test system: Enterobacter cloacae; assay: Antibacterial activity against Enterobacter cloacae ATCC 13047 after 24 hrs by browth microdilution assay; type: functional; summary of the method: as §1
[6] = test system: Pseudomonas aeruginosa; assay: Antibacterial activity against Pseudomonas aeruginosa ATCC 27853 after 24 hrs by browth microdilution assay; type: functional; summary of the method: as §1
[7] = test system: Proteus vulgaris; assay: Antibacterial activity against Proteus vulgaris ATCC 13315 after 24 hrs by browth microdilution assay; type: functional; summary of the method: as §1
[8] = test system: Nakaseomyces glabratus; assay: Antifungal activity against Candida glabrata ATCC 32554 after 48 hrs by browth microdilution assay; type: functional
Summary of the method: (§2)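 Yeast colonies suspended in 0.9% saline and adjusted to McFarland 0.5, then tested by CLSI broth microdilution. Compounds in DMSO, diluted with distilled water to 3.125–100 µg/ml, with DMSO as negative control and nystatin as reference. Incubation at 37 °C, read after 48 h. MIC is the lowest concentration with no visible growth.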

[9] = test system: Candida albicans; assay: Antifungal activity against Candida albicans ATCC 90028 after 48 hrs by browth microdilution assay; type: functional; summary of the method: as §2
[10] = test system: Candida tropicalis; assay: Antifungal activity against Candida tropicalis ATCC 20336 after 48 hrs by browth microdilution assay; type: functional; summary of the method: as §2
[11] = test system: Pichia kudriavzevii; assay: Antifungal activity against Candida krusei ATCC 6268 after 48 hrs by browth microdilution assay; type: functional; summary of the method: as §2
[12] = test system: MCF7; assay: Cytotoxicity against human MCF7 after 24 hrs by MTT assay; type: functional, cell-based; details: MCF7, 24 h
Summary of the method: (§3)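 Cells grown in MEM with 10% FBS and 1% glutamine at 5% CO2, seeded at 1.0×10^4 cells. Exposed to compounds at 1–100 µM in medium containing 0.1% DMSO for 24 h at 37 °C. MTT (1 mg/ml) added for 5 h at 37 °C, then DMSO added and absorbance read at 540 nm. Run in triplicate; IC50 determined.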

[13] = test system: HeLa; assay: Cytotoxicity against human HeLa after 24 hrs by MTT assay; type: functional, cell-based; summary of the method: as §3
[14] = test system: Escherichia coli; assay: microbe, parasite or virus in culture; details: ATCC 25922, 24 h
[15] = test system: MCF7; assay: Cytotoxicity against human MCF7 after 48 hrs by MTT assay; type: functional, cell-based; details: MCF7, 48 h
Summary of the method: (§4)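 MCF-7 cells in MEM with 10% FBS at 5% CO2 were exposed to compounds (1–100 µM, 0.1% DMSO vehicle) for 48 or 72 h before MTT read-out. IC50 values came from the MTT assay.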

[16] = test system: MCF7; assay: Cytotoxicity against human MCF7 after 72 hrs by MTT assay; type: functional, cell-based; details: MCF7, 72 h; summary of the method: as §4

Compound	MIC [1] [mg/L]	MIC [2] [mg/L]	MIC [3] [mg/L]	MIC [4] [mg/L]	MIC ([5]; ATCC 13047, 24 h) [mg/L]	MIC ([6]; ATCC 27853, 24 h) [mg/L]	MIC ([7]; ATCC 13315, 24 h) [mg/L]	MIC ([8]; ATCC 32554, 48 h) [mg/L]	MIC ([9]; ATCC 90028, 48 h) [mg/L]	MIC ([10]; ATCC 20336, 48 h) [mg/L]	MIC ([11]; ATCC 6268, 48 h) [mg/L]	IC50 [12] [µM]	IC50 [13] [µM]	MIC [14] [mg/L]	further results
NCC[C@H](O)C(=O)N[C@@H]1C[C@H](N)[C@@H](O[C@H]2O[C@H](CN)[C@@H](O)[C@H](O)[C@H]2O)[C@H](O)[C@H]1O[C@H]1O[C@H](CO)[C@@H](O)[C@H](N)[C@H]1O [AMIKACIN]	0.5 (≈ 0.854 µM)	2 (≈ 3.42 µM)	4 (≈ 6.83 µM)	2 (≈ 3.42 µM)											
O=C(NC(=S)Nc1nc2ccccc2s1)c1cccs1	50 (≈ 157 µM)	50 (≈ 157 µM)	50 (≈ 157 µM)	50 (≈ 157 µM)	50 (≈ 157 µM)	50 (≈ 157 µM)	50 (≈ 157 µM)	25 (≈ 78.3 µM)	50 (≈ 157 µM)	50 (≈ 157 µM)	25 (≈ 78.3 µM)	32.6	68.2	25 (≈ 78.3 µM)	
CCCC(=O)NC(=S)Nc1nc2cc(N)ccc2s1	50 (≈ 170 µM)	50 (≈ 170 µM)	50 (≈ 170 µM)					50 (≈ 170 µM)	20 (≈ 67.9 µM)	50 (≈ 170 µM)	50 (≈ 170 µM)	44.7			
Nc1ccc2sc(NC(=S)NC(=O)c3ccc([N+](=O)[O-])cc3)nc2c1	50 (≈ 134 µM)	50 (≈ 134 µM)	50 (≈ 134 µM)	50 (≈ 134 µM)	25 (≈ 66.9 µM)	50 (≈ 134 µM)	25 (≈ 66.9 µM)	50 (≈ 134 µM)	50 (≈ 134 µM)	25 (≈ 66.9 µM)	50 (≈ 134 µM)	33.2	63.1	25 (≈ 66.9 µM)	
O=C(NC(=S)Nc1nc2cc(Br)ccc2s1)c1cccs1					50 (≈ 126 µM)	25 (≈ 62.8 µM)	50 (≈ 126 µM)					24.2	46.5	25 (≈ 62.8 µM)	IC50 [15]: 15.7 µM; IC50 [16]: 12.1 µM
O=C(NC(=S)Nc1nc2ccccc2s1)c1ccccc1								25 (≈ 79.8 µM)	50 (≈ 160 µM)	50 (≈ 160 µM)	50 (≈ 160 µM)	37.3	57.5		
O=C(NC(=S)Nc1nc2cc([N+](=O)[O-])ccc2s1)c1ccc([N+](=O)[O-])cc1	25 (≈ 62 µM)	50 (≈ 124 µM)	50 (≈ 124 µM)	50 (≈ 124 µM)	25 (≈ 62 µM)	50 (≈ 124 µM)	25 (≈ 62 µM)	25 (≈ 62 µM)	25 (≈ 62 µM)	25 (≈ 62 µM)	25 (≈ 62 µM)	35.2	68.5	50 (≈ 124 µM)	
NYSTATIN															MIC [8]: 2 mg/L; MIC [9]: 1 mg/L; MIC [10]: 4 mg/L; MIC [11]: 0.5 mg/L
Nc1ccc2sc(NC(=S)NC(=O)c3ccccc3)nc2c1	50 (≈ 152 µM)	50 (≈ 152 µM)	50 (≈ 152 µM)	50 (≈ 152 µM)	50 (≈ 152 µM)	50 (≈ 152 µM)	50 (≈ 152 µM)	25 (≈ 76.1 µM)	25 (≈ 76.1 µM)	50 (≈ 152 µM)	25 (≈ 76.1 µM)	38.6	70.1	50 (≈ 152 µM)	
CCCC(=O)NC(=S)Nc1nc2ccccc2s1								50 (≈ 179 µM)	20 (≈ 71.6 µM)	50 (≈ 179 µM)	25 (≈ 89.5 µM)	36.6	56.7		
O=C(NC(=S)Nc1nc2cc([N+](=O)[O-])ccc2s1)N1CCOCC1	10 (≈ 27.2 µM)	25 (≈ 68 µM)	10 (≈ 27.2 µM)	20 (≈ 54.4 µM)	15 (≈ 40.8 µM)	25 (≈ 68 µM)	20 (≈ 54.4 µM)	5 (≈ 13.6 µM)	15 (≈ 40.8 µM)	5 (≈ 13.6 µM)	20 (≈ 54.4 µM)	31	54.8	15 (≈ 40.8 µM)	
O=C(NC(=S)Nc1nc2ccccc2s1)c1ccc([N+](=O)[O-])cc1												33.8	62.6		
O=C(NC(=S)Nc1nc2cc([N+](=O)[O-])ccc2s1)c1ccccc1	20 (≈ 55.8 µM)	25 (≈ 69.8 µM)	50 (≈ 140 µM)	15 (≈ 41.9 µM)	25 (≈ 69.8 µM)	20 (≈ 55.8 µM)	15 (≈ 41.9 µM)	15 (≈ 41.9 µM)	25 (≈ 69.8 µM)	50 (≈ 140 µM)	50 (≈ 140 µM)	41.6	75.1	20 (≈ 55.8 µM)	
CCCC(=O)NC(=S)Nc1nc2cc([N+](=O)[O-])ccc2s1	50 (≈ 154 µM)	50 (≈ 154 µM)	50 (≈ 154 µM)		20 (≈ 61.7 µM)	20 (≈ 61.7 µM)	20 (≈ 61.7 µM)	25 (≈ 77.1 µM)	20 (≈ 61.7 µM)	50 (≈ 154 µM)	25 (≈ 77.1 µM)	> 100			
GENTAMICIN															MIC [5]: 2 mg/L; MIC [6]: 1 mg/L; MIC [7]: 2 mg/L
O=C(NC(=S)Nc1nc2cc(Br)ccc2s1)N1CCOCC1	25 (≈ 62.3 µM)	25 (≈ 62.3 µM)	50 (≈ 125 µM)	50 (≈ 125 µM)	50 (≈ 125 µM)	50 (≈ 125 µM)	50 (≈ 125 µM)	25 (≈ 62.3 µM)	50 (≈ 125 µM)	25 (≈ 62.3 µM)	50 (≈ 125 µM)	18.1	38.9	25 (≈ 62.3 µM)	IC50 [15]: 20.3 µM; IC50 [16]: 6.95 µM
O=C(NC(=S)Nc1nc2cc(Br)ccc2s1)c1ccc([N+](=O)[O-])cc1	50 (≈ 114 µM)	50 (≈ 114 µM)	50 (≈ 114 µM)	50 (≈ 114 µM)				50 (≈ 114 µM)	50 (≈ 114 µM)	50 (≈ 114 µM)	50 (≈ 114 µM)	32.4	56.5		
Nc1ccc2sc(NC(=S)NC(=O)c3cccs3)nc2c1					50 (≈ 149 µM)	50 (≈ 149 µM)	25 (≈ 74.7 µM)	20 (≈ 59.8 µM)	25 (≈ 74.7 µM)	25 (≈ 74.7 µM)	25 (≈ 74.7 µM)	28.4	56.1	20 (≈ 59.8 µM)	
O=C(NC(=S)Nc1nc2ccccc2s1)N1CCOCC1	25 (≈ 77.5 µM)	50 (≈ 155 µM)	50 (≈ 155 µM)	50 (≈ 155 µM)	25 (≈ 77.5 µM)	50 (≈ 155 µM)	25 (≈ 77.5 µM)	25 (≈ 77.5 µM)	25 (≈ 77.5 µM)	25 (≈ 77.5 µM)	25 (≈ 77.5 µM)	29.3	51.8	25 (≈ 77.5 µM)	
CCCC(=O)NC(=S)Nc1nc2cc(Br)ccc2s1	50 (≈ 140 µM)	50 (≈ 140 µM)	50 (≈ 140 µM)		50 (≈ 140 µM)	50 (≈ 140 µM)	50 (≈ 140 µM)	50 (≈ 140 µM)	25 (≈ 69.8 µM)	50 (≈ 140 µM)	50 (≈ 140 µM)	45.7	60.2		
O=C(NC(=S)Nc1nc2cc(Br)ccc2s1)c1ccccc1	50 (≈ 127 µM)	50 (≈ 127 µM)	50 (≈ 127 µM)	50 (≈ 127 µM)				25 (≈ 63.7 µM)	25 (≈ 63.7 µM)	50 (≈ 127 µM)	50 (≈ 127 µM)	32.1	64.6		
O=C(NC(=S)Nc1nc2cc([N+](=O)[O-])ccc2s1)c1cccs1	10 (≈ 27.4 µM)	25 (≈ 68.6 µM)	15 (≈ 41.2 µM)	25 (≈ 68.6 µM)	15 (≈ 41.2 µM)	20 (≈ 54.9 µM)	20 (≈ 54.9 µM)	10 (≈ 27.4 µM)	15 (≈ 41.2 µM)	15 (≈ 41.2 µM)	20 (≈ 54.9 µM)	35.9	72.6	15 (≈ 41.2 µM)	
Nc1ccc2sc(NC(=S)NC(=O)N3CCOCC3)nc2c1	20 (≈ 59.3 µM)	25 (≈ 74.1 µM)	50 (≈ 148 µM)	50 (≈ 148 µM)	25 (≈ 74.1 µM)	50 (≈ 148 µM)	20 (≈ 59.3 µM)	15 (≈ 44.5 µM)	20 (≈ 59.3 µM)	20 (≈ 59.3 µM)	25 (≈ 74.1 µM)	26.4	45.3	20 (≈ 59.3 µM)	IC50 [15]: 19.2 µM; IC50 [16]: 17.1 µM
